SENP1 FRET inh: blocks the human SENP1 SUMO protease catalytic domain; inhibition, % at 10 µM; recombinant SENP1 catalytic domain, CyPet-SUMO1-YPet FRET cleavage; Q9P0U3; 360,000 compounds, 0.21% hits;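 active = inhibition at least 30% at 10 µM, raw YFP signal under a set limit, fluorescence ratio 0.5 to 1.5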;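 also: 0% = enzyme with DMSO and 100% = no enzyme wells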
Target sequence (Q9P0U3 419-644 limits assumed): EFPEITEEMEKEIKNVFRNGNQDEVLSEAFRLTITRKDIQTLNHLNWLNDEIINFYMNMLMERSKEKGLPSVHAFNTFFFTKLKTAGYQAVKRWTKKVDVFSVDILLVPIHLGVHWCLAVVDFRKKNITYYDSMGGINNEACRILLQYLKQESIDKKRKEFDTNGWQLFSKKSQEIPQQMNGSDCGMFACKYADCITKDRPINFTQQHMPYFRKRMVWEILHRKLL
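Material – human SENP1 catalytic domain · Input – SENP1 enzyme, 20 pM final · Compound dosing – single concentration of 10 µM compound, 0.5% DMSO final · Timing – enzyme reaction for 50 min at room temperature, dark · Measured by – FRET fluorescence in CFP and YFP emission channels · Control set – no-enzyme wells low, DMSO-plus-enzyme wells high control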
SENP8 block-1: inhibitors of human SENP8 protease; AID 2540; inhibition, % at 10 µM; 330,000 compounds, 1.2% hits; Q96LD8; purified SENP8, Z-RLRGG-aminoluciferin cleavage, luminescence; in the data active = inhibition above about 50%
Target sequence (Q96LD8 whole entry, looked up): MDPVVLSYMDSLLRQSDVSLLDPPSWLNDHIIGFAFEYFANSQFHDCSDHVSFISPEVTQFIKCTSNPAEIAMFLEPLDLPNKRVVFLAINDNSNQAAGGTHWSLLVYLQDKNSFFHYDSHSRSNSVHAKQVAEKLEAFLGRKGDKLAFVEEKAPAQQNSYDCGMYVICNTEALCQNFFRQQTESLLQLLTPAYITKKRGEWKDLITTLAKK
SENP6 inh: inhibitors of human SENP6 protease; AID 2599; Q9GZR1; inhibition, % at 10 µM; Recombinant SENP6 catalytic domain, aminoluciferin luminescence; 330,000 compounds, 1.8% hits;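 active = inhibition above about 50% at the single tested dose, limit read from the data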;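 also: plate controls were DMSO wells with enzyme for no effect and DMSO wells lacking enzyme for full effect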
SENP8 block-2: SENP8 (human) protease inhibition; 360,000 compounds, 0.64% hits; inhibition, % at 20 µM; AID 602440; Q96LD8; recombinant SENP8, Nedd8 substrate fluorescence; in the data active = inhibition mostly above about 40%, no sharp cut-off; inactive = mostly below about 27%
SENP7 block: SENP7 protease inhibition; 330,000 compounds, 1.5% hits; Q9BQF6; inhibition, % at 5 µM; AID 434973; recombinant SENP7, Z-RLRGG-aminoluciferin luminescence, 40 min;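 active = inhibition above about 50% at the single test dose, limit read from the data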;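 also: plate controls were DMSO with enzyme for no effect and no enzyme buffer wells for full effect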
SENP8 confirm: human SENP8 inhibition, confirmed | shares compounds with SENP7 block | Recombinant SENP8, Z-RLRGG-aminoluciferin luminescence, 60 min | inhibition, % at 12.5 µM | 6,200 compounds, 40% hits | AID 488912;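 active = mean inhibition across replicates above about 50%, limit read from the data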
SENP6 conf: confirmation of human SENP6 protease inhibitors. inhibition, % at 12.5 µM. shares compounds with SENP7 block. recombinant SENP6, Z-RLRGG-aminoluciferin luminescence. 6,200 compounds, 58% hits. AID 488915
SENP7 confirm: confirmation of human SENP7 protease inhibitors; shares compounds with SENP7 block; recombinant SENP7, Z-RLRGG-aminoluciferin luminescence, 40 min; inhibition, % at 12.5 µM; 6,200 compounds, 69% hits
Casp3 select: selectivity test for SENP inhibitors: human caspase-3 inhibition. 6,200 compounds, 60% hits. AID 488918. inhibition, % at 12.5 µM. purified caspase-3, Z-DEVD-aminoluciferin luminescence, 60 min. shares compounds with SENP7 block;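 active = mean inhibition above about 50%, limit read from the data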;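 also: plate controls were enzyme with DMSO for no effect and wells without caspase-3 for full effect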
SENP luc ctr: luminescence interference (SENP counter-screen); shares compounds with SENP7 block; Pre-incubated SENP8/Z-RLRGG-aminoluciferin, luciferase luminescence interference; inhibition, % at 12.5 µM; 6,200 compounds, 39% hits;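 active = mean inhibition above about 50% when retested at one dose, limit read from the data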;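 also: plate controls were DMSO wells with completed reaction for no effect and substrate without enzyme for full effect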
Active calls of the source: *; · = not tested or not shown. Shown are actives, neighbours in structure and some others; about 2.5% of the full set was active somewhere.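 The calls were made as follows, unless noted: active = mean inhibition above about 50% in the one-dose retest (limit read from the data); inactive = the rest.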

SMILES	SENP1 FRET inh	SENP8 block-1	SENP6 inh	SENP8 block-2	SENP7 block	SENP8 confirm	SENP6 conf	SENP7 confirm	Casp3 select	SENP luc ctr
O=C(Nc1ccc(OC(F)(F)F)cc1)c1[nH]ncc1[N+](=O)[O-]	0	56*	72*	1	32	70*	68*	88*	59*	70*
O=C(c1ccc(Cl)s1)N1CCc2ccccc21	2	81*	89*	16	89*	54*	68*	81*	80*	54*
COC1=C(Nc2ccc(C)cc2)C(=O)c2ccccc2C1=O	3	5	30	-51	12	·	·	·	·	·
CCCn1c(N)c(C(=O)CSc2nnc(Cc3cccs3)n2C2CC2)c(=O)n(C)c1=O	1	1	0	7	-15	·	·	·	·	·
CCOC(=O)c1cnn(-c2ncnc3c2oc2ccccc23)c1N	-2	9	16	15	73*	2	8	32	44	12
COc1cc(OC)cc(-c2nc3ccccc3s2)c1	1	81*	4	-63	91*	92*	93*	100*	82*	77*
Cc1ccc(C(C)NC(=O)COC(=O)C2=COCCO2)cc1C (stereo not given)	0	1	-7	8	-2	·	·	·	·	·
COc1ccc(-c2nc(-c3ccc(Br)cc3)no2)c(OC)c1	-2	-5	-6	4	48	·	·	·	·	·
Cc1cc(/C=C2/C(=O)NN(c3ccccc3)C2=O)c(C)n1-c1cccc(O)c1	0	66*	80*	29	65*	68*	73*	93*	67*	11
O=C(Oc1cccc(-c2cnc3ccccc3n2)c1)c1ccco1	-2	59*	60*	-17	52*	18	45	76*	61*	13
Cc1ccc2c(c1)[C@H]1[C@H](CO2)[C@H](c2ccccc2)[C@]2(C)C(=O)N(C)CC(=O)N12	4	·	·	-4	·	·	·	·	·	·
COc1ccc(-c2nc(-c3ccccn3)no2)cc1	1	97*	98*	10	100*	9	101*	104*	100*	98*
COc1cc(CN2C[C@@H](CO)O[C@@H](n3cnc4c(Nc5ccccc5)ncnc43)C2)cc(OC)c1OC	2	·	·	-16	·	·	·	·	·	·
Cc1cccc(C(=O)Nc2sc(C)c(-c3ccccc3)c2C#N)c1	-25	24	60*	-47	33	30	40	54*	31	8
CN(C)c1ncnc2c1ncn2[C@H]1CN(Cc2ccco2)C[C@@H](CO)O1	0	·	·	8	·	·	·	·	·	·
Oc1ccccc1-c1cc(-c2ccc(F)cc2)n[nH]1	-1	89*	94*	5	94*	94*	94*	100*	72*	80*
C#Cc1cccc(NC(=O)c2ccc3c(c2)C(=O)N(Cc2cccnc2)C3=O)c1	0	47	60*	16	75*	6	46	88*	54*	56*
COc1ccc(CONc2ncnc3nonc23)cc1[N+](=O)[O-]	-1	55*	70*	11	46	2	50*	83*	70*	62*
COC(=O)C1=NNC(C(=O)OC)C1c1ccccc1 (stereo not given)	-2	·	·	2	·	·	·	·	·	·
Cc1ccc(C)c(OCC(=O)Nc2cc(NC(=O)COc3cc(C)ccc3C)cc(C(=O)O)c2)c1	-3	-4	1	5	-4	·	·	·	·	·
COCCn1c(C)cc(C(=O)CSc2nc3ccccc3o2)c1C	-3	-14	-26	18	7	·	·	·	·	·
COc1ccc(CN(C)C(=O)c2cc(S(=O)(=O)Nc3ccccc3F)ccc2C)c(OC)c1	2	-3	-2	11	-12	·	·	·	·	·
COc1ccc(-c2oc3ccc(-c4cc(OC)c(OC)c(OC)c4)cc3c2-c2ccc(OC)nc2)cc1	0	5	-9	-497	5	·	·	·	·	·
Oc1[nH]c2ccccc2c1N=Nc1nncc2ccccc12	0	42	72*	-35	74*	49	48	72*	76*	58*
CCOC(=O)c1nnsc1NC(=O)Nc1ccc(OC)cc1	1	-8	-17	5	51*	13	10	10	12	-4
SMILES	SENP1 FRET inh	SENP8 block-1	SENP6 inh	SENP8 block-2	SENP7 block	SENP8 confirm	SENP6 conf	SENP7 confirm	Casp3 select	SENP luc ctr
Cn1cccc1C(=O)C(=O)Nc1ccc(Cl)cc1	1	86*	90*	23	95*	93*	93*	100*	90*	57*
COc1cc(/C=C/C(=O)OCC(=O)Nc2oc(C)c3c(C)n[nH]c(=O)c23)ccc1OC(F)F	-6	0	-21	-27	7	·	·	·	·	·
COc1ccc(N/C=C/C(=O)c2ccc(Cl)cc2)cc1	-25	-13	-6	-12	43	·	·	·	·	·
O=C(O)c1ccc(COc2ccccc2[N+](=O)[O-])o1	1	15	57*	15	30	46	35	71*	11	50*
Cc1cc(C(=O)Nc2nnc(C(F)(F)F)s2)cs1	1	65*	76*	-15	58*	66*	68*	86*	84*	36
O=C(CC1Nc2cccc3cccc(c23)NC1=O)Nc1ccccc1 (stereo not given)	-28	2	87*	-106	53*	8	10	-5	-1	-2
O=C1NC(=S)SC1=Cc1ccc(F)cc1	0	·	·	28	·	·	·	·	·	·
N=c1oc2cc(O)ccc2cc1C(=O)Nc1ccc(Br)cc1	-27	77*	86*	-296	25	10	30	15	12	9
COC/C=C/C1=CC2=CC(=O)C(C)(OC(=O)c3cnc4ccccc4n3)C(=O)C2=CN1CCc1ccccn1 (stereo not given)	·	-3	12	·	-1	·	·	·	·	·
CSc1ccc(-c2cc(=O)c3ccccc3o2)cc1	-20	57*	59*	-280	-12	66*	63*	84*	51*	38
Cc1onc(-c2c(F)cccc2Cl)c1C(=O)N=C(N)N1CCCC1	-1	2	-6	9	-2	·	·	·	·	·
Cc1oc2ccc(OCc3ccc(Cl)cc3)cc2c1C(=O)O	3	59*	78*	13	-1	79*	80*	93*	66*	60*
Cc1ccccc1S(=O)(=O)N1C[C@H]2CON(C)[C@H]2C[C@H]1c1cccc(Oc2ccccc2)c1	-2	·	·	17	·	·	·	·	·	·
CC[C@]1(C(=O)OC)[C@H]2C(=O)N(Cc3ccccc3)C(=O)[C@H]2[C@H]2CN=C(SCC(=O)c3ccccc3)N21	-2	·	·	9	6	·	·	·	·	·
COc1ccc(-c2nsc3c(N4CCCC4)ncnc23)cc1	0	15	52*	-274	74*	38	34	51*	58*	17
CC(C)n1c(=O)c2ccccc2n1Cc1cn(-c2ccc(Cl)cc2)nn1	-1	·	·	-336	·	·	·	·	·	·

Bioassay records from PubChem.
